# Measurements from ChEMBL document CHEMBL4513216, “Probing the Open Global Health Chemical Diversity Library for Multistage-Active Starting Points for Next-Generation Antimalarials” (ACS Infect Dis, 2020).
# Assay: Toxicity liver stage against HepG2, at 10uM
# Assay type: cell-based
# Design: test concentration 10 uM, cell line HepG2-A16-CD81EGFP
# Conditions: human, HepG2-A16-CD81EGFP cells; read-out: INHIBITION
# Method in brief: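 Uninfected HepG2-A16-CD81EGFP cells, 3 × 10^3 per well, 1536-well, plated on prespotted compound at 10 μM final, parasite-free screening media added to match infected plates; puromycin 10 μM positive, DMSO 0.5% negative; run in parallel with 48 h PbLuc assay at 37 °C, 5% CO2; viability by CellTiter-Glo luminescence, normalized to controls.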
row,Compound,cytotoxicity at 10 µM [%]
1,NC(=O)Cn1ccc(O)c(Cc2ccc(Cl)cc2Cl)c1=O,8.85
2,Cc1nc(C)c(CN2CCOC[C@H](Oc3ccccc3)C2)s1,7.53
3,Nc1nc2c(c3c1C(=O)NC3=O)CCCC2,10.2
4,Cc1ccnc(SCC(=O)Nc2csc3nc(=O)c(C)nn23)n1,12.2
5,O=C(CNC(=O)c1cnccn1)Nc1ncc[nH]1,-43.4
6,O=C1CSC(c2ccc(F)c(Cl)c2)c2c(n(C3CCOCC3)[nH]c2=O)N1 (stereo not drawn),3.4
7,CC(=O)Nc1cccc2c1ccn2CC(=O)Nc1n[nH]c(CC(C)C)n1,-0.473
8,Cc1cc(=O)[nH]c(-n2nc(C)c(CCC(=O)NCc3cccs3)c2C)n1,10.3
9,Cc1cc(S(=O)(=O)N2CCC(N3CCC(O)C3)CC2)c(Cl)cc1Cl (stereo not drawn),0.944
10,COc1cc(N2CC[C@@H]3O[C@@H](c4ccncn4)C[C@H]3C2)ncn1,12.6
11,CCN1CC2(CC1=O)CN(C(=O)c1cccs1)CCN(C(=O)N(C)C)C2 (stereo not drawn),2
12,O=C(Nc1cnn(COc2ccc(F)cc2Cl)c1)C1CC1,-10.6
13,Cc1nnc(SCC(=O)NCc2ccc3c(c2)CCC(=O)N3)s1,-5.03
14,CCn1nc(C)c(CNC(=O)c2nnc3ccc(Cl)cc3n2)c1C,8.1
15,CCC(=O)N1CCCC(c2nc(N(C)C)ncc2-c2ccc(F)cc2)C1 (stereo not drawn),28.1
16,Cc1csc(NC(=O)c2cnc(C3CCCN(C)C3)cn2)n1 (stereo not drawn),-21.3
17,O=C(c1cnccn1)N1CCCC(Cc2cccc3ncccc23)C1 (stereo not drawn),12
18,COc1cc(CNc2cnn(C(C)(C)C)c(=O)c2Cl)ccn1,55.9
19,Cc1ccc(-c2nc(CC(=O)NCC3CCOC3)cs2)o1 (stereo not drawn),-43
20,Cc1nc(-c2ccccc2)ccc1C(=O)N1CCN(CCO)CC1,-53.9
21,CC(C)C(NCc1ccc(Cn2cncn2)cc1)c1ccc(F)cn1 (stereo not drawn),-0.593
22,CC(C)N(CC(=O)Nc1ccc(Br)cc1Cl)Cc1cccnc1,17.2

row,Compound,cytotoxicity at 10 µM [%]
1,Cc1c(Cl)cccc1NC(=O)CN(Cc1cccnc1)C(C)C,4.77
2,Cn1ccc(N2CCCC(NC(=O)c3ccsc3)C2=O)n1 (stereo not drawn),-3
3,CN(CCN1CCN(c2ccccc2)CC1)C(=O)Nc1ccncc1,11.5
4,Cc1cnn(C2CN(CC(O)COc3ccc(C#N)cc3)C2)c1 (stereo not drawn),1.81
5,N#Cc1ccc(NCC(=O)Nc2ncn(Cc3cccnc3)n2)cc1,7.65
6,N#Cc1csc(CN(CC(=O)N2CCCC2)CC2CCCO2)c1 (stereo not drawn),-6.26
7,COc1ccc(CNC(C)c2ccc(Cl)c(Cl)c2)c(OC)c1OC (stereo not drawn),14.2
8,CN(C)CCCNC(=O)c1cnc(Cc2ccc(F)cc2)s1,3.47
9,Cc1noc(C)c1CN1CCC(c2nc3cc(Cl)ccc3o2)CC1,-4.22
10,O=S(=O)(NCCCN1CCCC1)c1cc(F)cc(F)c1,8.84
11,CN(Cc1ccccc1)C(=O)CSc1ccc2c(c1)OCCO2,-9.48
12,CCOCCC1(C(=O)N2CCCC(c3ncc[nH]3)C2)CCCC1 (stereo not drawn),-1.7
13,Cc1ccsc1CN(C)c1nc2c(cnn2C(C)(C)C)c(=O)[nH]1,33.3
14,N#Cc1nccnc1N1CCC(OCCCc2ccccc2)C1 (stereo not drawn),4.31
15,CCCN(CCC)S(=O)(=O)c1cc(NC(C)=O)ccc1C,-148
16,CCOc1ccc(OCC)c(NCc2cc(C)on2)c1,-40.1
17,FC(F)(F)c1cccc(N2CCC(NCc3cccnc3)CC2)c1,-64.5
18,CNC(=O)CNC(=O)Nc1cc(-c2ccccc2)ns1,22
19,Cc1cc(NC(=O)NC2CCN(C(C)C)CC2)c2ncccc2c1,9.67
20,Cn1cc(CCNCC2CNc3ccnn3C2)cn1 (stereo not drawn),3.34
21,Cc1cccc(NCc2ncc(C(C)(C)C)o2)c1,24.3
22,O=C(CCc1ccccc1)N1CCCCC1C1OCCO1 (stereo not drawn),-45.1

row,Compound,cytotoxicity at 10 µM [%]
1,COc1ncccc1CN1Cc2nccn2CC(CN2CCCC2)C1 (stereo not drawn),-103
2,O=C(CC1CC1)N[C@@H]1CN(C(=O)c2ccoc2)C[C@@H]2CCCO[C@@H]21,-104
3,COCC(=O)N1CCCC2(CCN(c3ccccc3)C2=O)C1 (stereo not drawn),-74.3
4,CC(C)Nc1ncnc2c1CCN(C(=O)c1ccc[nH]1)CC2,-77.6
5,CCC1=N[C@@]2(CC[C@@H]3CN(C(=O)NCc4ccccc4C)C[C@@H]32)C(=O)N1,-71.1
6,O=S(=O)(c1ccccc1)N1CCC2(CCCN2CC2CCCC2)C1 (stereo not drawn),4.4
7,COc1ccc(C)cc1-n1c(COC(C)C)n[nH]c1=O,6.42
8,Cn1ncc(N2CCOC(CCNC(=O)NC(C)(C)C)C2)cc1=O (stereo not drawn),22.6
9,CCc1ccc(CCNc2ncnc3c2CCN(C(=O)C2CC2)C3)cc1,36.9
10,CCOCCC(=O)Nc1cc(C(N)=O)ccc1N1CCCC(C)C1 (stereo not drawn),-43
11,O=C(CCn1cncn1)N1CCCC(CO)(CCCc2ccccc2)C1 (stereo not drawn),4.25
12,c1cc(-c2nc3c(c(NCCn4ccnn4)n2)CCNCC3)ccn1,-56.4
13,O=c1cc(N2CCCC2)cnn1CC(F)F,6.93
14,CC(C)c1cc(N2CCC(C(C)N3CCCC3)CC2)n2nccc2n1 (stereo not drawn),-1.86
15,CN1CCCC1CCn1ccnc1-c1ccc2ccccc2n1 (stereo not drawn),0.0773
16,CC(C)[C@@H]1CN(C(=O)c2ccc3c(c2)CCCO3)C[C@H]1NS(C)(=O)=O,-6.53
17,CCc1cn[nH]c1C1CCN(c2cc(C)c3ccc(OC)cc3n2)CC1,18.7
18,Cc1[nH]c2ccccc2c1CCNc1ncnc2c1CCNCC2,-37.5
19,COc1ccc(F)c(CN2CCCC(O)(CNCC(C)(C)C)C2=O)c1 (stereo not drawn),12.2
20,Cc1nc2c(c(N3CCCC(OCc4ccccn4)C3)n1)CCNCC2 (stereo not drawn),0.383
21,CCCn1ncc(C2CC(=O)NCc3nc4cc(C)ccn4c32)c1C (stereo not drawn),-3.21
22,Cn1ncc(N2CCC(CNC3CC(C)(C)CC(C)(C)C3)C2)cc1=O (stereo not drawn),-10.4

row,Compound,cytotoxicity at 10 µM [%]
1,CCN1CC2(CCC1=O)CCN(C(=O)C(O)c1cccc(Cl)c1)CC2 (stereo not drawn),0.636
2,CN(CC1(CO)CCCC1)c1nc2c(c(=O)[nH]1)Cc1ccccc1OC2,11.7
3,CCCn1ncc(CN2CCCC(C(=O)c3ccc(Cl)cc3C)C2)c1C (stereo not drawn),-6.35
4,CSc1ncc(CNCC2(N3CCCCC3)Cc3ccccc3C2)cn1,5.07
5,CCN1CCN(C(=O)c2ccc3c(c2)NC(=O)CN3)[C@H]2CS(=O)(=O)C[C@H]21,-52.9
6,CCc1nnc(CN(C)Cc2cccc(C(=O)Nc3nccs3)c2)o1,-2.97
7,CC[C@H](C)[C@@H](CO)NC(C)Cc1ccc(Cl)cc1 (stereo partly drawn),-10.6
8,Cc1cccc(C2CC(=O)Nc3c2c(=O)[nH]n3C(C)C)c1 (stereo not drawn),-3.33
9,CC(=O)Nc1cccc(-c2ccccc2CCN)c1,-5.85
10,CCn1nc(C)c(CCNC(=O)c2cccc(-n3cccn3)c2)c1C,-12.9
11,Cc1nc(NCc2noc(C3CCCO3)n2)c2ccsc2n1 (stereo not drawn),49.9
12,CCCOC(C)Cn1ccc2[nH]c(=O)c(C#N)cc2c1=O (stereo not drawn),7.39
13,CCCc1cc(CNC2CCN(c3cc(C)nc(N)n3)CC2)on1,-6.17
14,CCN(CC)CCCN1CCN(c2nc(C)cnc2C)CC1,-31
15,Nc1cc2c(nn1)CCN(C(=O)CCCC1CCCCC1)C2,-0.0113
16,CCNc1cc2c(nn1)CCN(C(=O)c1cc3cccc(C)c3o1)C2,-8.06
17,CCc1nc(C2CCCN2Cc2noc(Cc3ccccc3)n2)no1 (stereo not drawn),1.29
18,CC(C)(C)n1cc(C(=O)N2CCN(Cc3ccccc3F)CC2)cn1,10.6
19,Cc1nc(C)n(CC2CCCN(c3ncnc4sccc34)C2)n1 (stereo not drawn),36.2
20,Cc1cc(N2CCC(Cc3ccccc3)CC2)nc(-c2ccncc2)n1,-2.68
21,O=C(c1ccoc1)N1CCOC2(COCCN(CC3CC3)C2)C1 (stereo not drawn),7.57
22,Cc1cc(CN2C[C@@H]3CCCO[C@@H]3[C@H](N(C)C(C)C)C2)no1,2.44

row,Compound,cytotoxicity at 10 µM [%]
1,COc1ccc(CNC(C)c2cccc(Br)c2)c(OC)c1OC (stereo not drawn),9.75
2,CCc1ccc(S(=O)(=O)N2Cc3c(CN(C)C)nn(C)c3C2)cc1,-106
3,O=C1CC(c2ccncc2)C2(CCN(C(=O)c3cccs3)CC2)N1 (stereo not drawn),-71.1
4,CC(C)Nc1nc2c(cc1C(=O)NCC1CC1)CCN(CC1CC1)CC2,46.5
5,CC(C)COCc1cncc2c1CCN(Cc1cnn(C)c1)C2,-7.96
6,O=C(Nc1cccc(CNCc2csc(Br)c2)c1)C1CC1,7.97
7,Cc1cnc(N2C[C@@H]3[C@@H](C2)OCC(=O)N3CCN(C)C)nc1,-4.35
8,COc1cc(N2C[C@H]3CCC[C@@H](CN4CCOCC4)[C@H]3C2)ncn1,-71.5
9,CC(C)N1CCCn2c(nc(CNC(=O)c3nccn3C)cc2=O)C1,2.84
10,O=C(NCc1cccnc1)[C@@H]1CC[C@@H]2[C@@H](CCN2c2ncc(F)cn2)O1,-44.6
11,c1ccc(COC[C@@H]2CCC[C@@]23CNCCO3)nc1,-105
12,Cc1cncc(C(=O)N2CCO[C@H]3[C@H](Oc4ccccn4)CC[C@@H]32)c1,-115
13,Cn1cc(CN2CCOC3(CCCN(c4cccc(F)c4)C3)C2)cn1 (stereo not drawn),-77.1
14,CC(C)NC(=O)N1Cc2nccn2CC(CN2CCCC2)C1 (stereo not drawn),-75.8
15,O=C(NCc1cccnc1)[C@@H]1C[C@H]2[C@H](CCN2c2ncccn2)O1,-66.6
16,O=C(c1cc(C2CC2)on1)N1C[C@@H]2COC[C@]2(COc2cccnc2)C1,-89.7
17,Cn1nccc1-c1nc2c(cc1C(=O)O)CCN(C(=O)C1CC1)CC2,-143
18,Fc1cnc(N2CCOC3(CCN(Cc4ccsc4)CC3)C2)nc1,2.6
19,CCNCCc1nc2cc(F)ccc2[nH]1,5.18
20,COC1[C@@H]2CC[C@H]1CN(c1nc(C)nc3sccc13)C2 (stereo partly drawn),34
